IC50 data for three molecules are collected here from PMC6734327 (Heliyon, 2019).

One test has as its system prostate cancer (PC-3). The note with it: read-out: IC50 PC-3; cited from earlier work.
A further test relates to breast cancer (MCF7). The note with it: read-out: IC50 MCF7; cited from earlier work.
In another test the test system is lung cancer (SK-LU-1). The note with it: read-out: IC50 SK-LU-1; cited from earlier work.
The subject of test [1] is MCF-7 (human breast adenocarcinoma). Briefly: Cytotoxic assay, alamar blue, MCF-7. The format is cell-based. The note with it: MCF7, 72 h, read-out: IC50 MCF-7. The method, boiled down:
(§1)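 Cells from ATCC, mycoplasma-negative, grown in RPMI 1640 with 10% FBS at 37 °C and 5% CO2. Seeded at 0.7 × 10^5 cells/mL (adherent) or 0.3 × 10^6 cells/mL (suspension), then pre-incubated for 24 h. Test compound in DMSO added for 72 h; doxorubicin was the positive control and DMSO the vehicle control. Resazurin stock (0.312 mg/mL) added 4 h before the end. Absorbance read at 570/595 nm. IC50 taken from non-linear regression of % inhibition versus log concentration.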
(In general: The colour change of resazurin is a common sign of viable cells or microbes.)

The test system of test [2] is HepG2 (human hepatocellular carcinoma). The test can be described thus: Cytotoxic assay, alamar blue, HepG2. The format is cell-based. As to conditions: HepG2, 72 h, read-out: IC50 HepG2. The method in brief: as §1
The test system of test [3] is MRC-5 (human lung fibroblast). Briefly: Cytotoxic assay, alamar blue, non-cancer MRC-5. Type of test: cell-based. As to conditions: MRC5, 72 h, read-out: IC50 MRC-5. The method in brief:
as §1

As usually defined, the IC50 is the midpoint of a concentration-inhibition curve.

In the case of `C[C@]12CC[C@H](O)CC1=CC[C@@H]1[C@@H]2CC[C@]2(C)C(C(=O)Cn3cncn3)=CC[C@@H]12` [3β-hydroxy-21-(1H-1,2,4-triazol-1-yl)pregna-5,16-dien-20-one], the concentration for half-maximal inhibition (IC50) with prostate cancer (PC-3) is 17 µM; in the test with breast cancer (MCF7), 360 µM; with lung cancer (SK-LU-1), 230 µM.
Consider `C[C@]12CC[C@@H]3c4ccc(O)cc4CC[C@H]3[C@@H]1CC[C@@]2(O)c1cn(CC(=O)c2ccccc2)nn1` [3a, 2-(4-((8R,9S,13S,14S,17S)-3,17-dihydroxy-13-methyl-7,8,9,11,12,13,14,15,16,17-decahydro-6H-cyclopenta[a]phenanthren-17-yl)-1H-1,2,3-triazol-1-yl)-1-phenylethan-1-one], for which the IC50 in test [1] is > 54.6 µM; in test [2], 29.7 µM; in test [3], > 54.6 µM.
In the case of `COc1cccc2c1C(=O)c1c(O)c3c(c(O)c1C2=O)C[C@@](O)(C(=O)CO)C[C@@H]3O[C@H]1C[C@H](N)[C@H](O)[C@H](C)O1` [Doxorubicin], the IC50 in test [3] came to 2.4 µM.
